In general, Ki refers to a measure of affinity in units of concentration, obtained from inhibition or displacement.

The results in this text go back to ChEMBL document CHEMBL2321814, “Sulfocoumarins (1,2-benzoxathiine-2,2-dioxides): a class of potent and isoform-selective inhibitors of tumor-associated carbonic anhydrases” (J Med Chem, 2013).

Assay [1] concerns the target Carbonic anhydrase 1 (Homo sapiens, UniProt P00915). The assay is described as follows: Inhibition of full length human recombinant CA1 cytosolic isoform after 6 hrs by stopped-flow CO2 hydration method.
Assay [2] has as its target Carbonic anhydrase 2 (Homo sapiens, UniProt P00918). Briefly: Inhibition of full length human recombinant CA2 cytosolic isoform after 6 hrs by stopped-flow CO2 hydration method.
In assay [3] the target is T1, Carbonic anhydrase 9 (Homo sapiens, UniProt Q16790).
For assay [4], the target named is T1, Carbonic anhydrase 9. The assay is described as follows: Inhibition of human recombinant transmembrane CA9 catalytic domain after 15 mins by stopped-flow CO2 hydration method. The gist of the method:
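Recombinant CA IX catalytic domain was preincubated with inhibitor for 15 min at room temperature. CO2 hydration was followed by stopped-flow with phenol red (0.2 mM, 557 nm) in 20 mM Hepes pH 7.5 with 20 mM Na2SO4, CO2 1.7–17 mM. Initial rates came from at least six traces of the first 5–10% of reaction, minus uncatalyzed rates. Inhibitor dilutions went down to 0.01 nM in water.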

Assay [5] deals with Carbonic anhydrase 2 (Homo sapiens, UniProt P00918, A65S/N67Q). Briefly: Inhibition of human CA2 Ala65Ser and Asn67Gln double mutant expressed in Escherichia coli strain BL21 (DE3) after 6 hrs by stopped-flow CO2 hydration method. The method in brief:
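CA II mutant mimicking the CA IX active site was expressed in E. coli BL21(DE3), IPTG-induced, and purified by His-trap, gel filtration and Mono-Q. Enzyme and inhibitor were preincubated 6 h at 4 °C. Stopped-flow CO2 hydration used phenol red (0.2 mM, 557 nm), 20 mM Hepes pH 7.5, 20 mM Na2SO4 and CO2 1.7–17 mM, with uncatalyzed rates subtracted. Three assays were run.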

Calls of active or inactive are those of the source. The calls are words filed in the database; no cut-off is given here.

Sequence of Carbonic anhydrase 1 (P00915 whole entry, canonical isoform): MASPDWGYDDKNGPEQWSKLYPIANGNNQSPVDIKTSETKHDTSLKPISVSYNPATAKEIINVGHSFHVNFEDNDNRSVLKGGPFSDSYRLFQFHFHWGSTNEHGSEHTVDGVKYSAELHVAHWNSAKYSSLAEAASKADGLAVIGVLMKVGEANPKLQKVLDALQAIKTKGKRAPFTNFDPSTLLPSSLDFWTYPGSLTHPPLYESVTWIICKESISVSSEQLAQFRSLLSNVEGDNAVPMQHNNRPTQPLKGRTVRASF

Consider `O=S1(=O)C=Cc2c(ccc3ccccc23)O1`, for which the Ki was over 100000 nM in assay [1], over 100000 nM in assay [2] and 375 nM in assay [3]. Besides, the inhibition result in assay [4] is “inactive”.

`COc1ccc(-c2cn(-c3ccc4c(c3)C=CS(=O)(=O)O4)nn2)cc1` returned a Ki in assay [3] of 18 nM. Besides, the inhibition entry in assay [4] was “inactive”.

Take `O=S1(=O)C=Cc2cc(-n3cc(-c4ccc(OC(F)(F)F)cc4)nn3)ccc2O1`: the Ki in assay [3] stood at 74 nM. In addition, the inhibition entry in assay [4] is “inactive”.

Regarding `O=S1(=O)C=Cc2cc(O)ccc2O1`, the figures for the Ki in assay [2], in assay [3] and in assay [5] were over 100000 nM, 300 nM and 800 nM, respectively. For the same compound, the inhibition result in assay [4] was “inactive”.

In assay [3], `COc1cccc(-c2cn(-c3ccc4c(c3)C=CS(=O)(=O)O4)nn2)c1` gave a Ki of 49 nM. The inhibition entry in assay [4] is “inactive”.

With `CCN(CC)Cc1cn(-c2ccc3c(c2)C=CS(=O)(=O)O3)nn1`, the Ki in assay [3] was 25 nM. Moreover, the inhibition entry in assay [4] was “inactive”.

On to `COC(=O)c1cn(-c2ccc3c(c2)C=CS(=O)(=O)O3)nn1`, for which the affinity in assay [3] corresponds to a Ki of 950 nM. In addition, in assay [4], the inhibition entry was “inactive”.

In the case of `O=c1ccc2ccccc2o1`, the inhibition result in assay [4] is “inactive”.

In assay [3], `O=S1(=O)C=Cc2cc(-n3cc(-c4ccccc4)nn3)ccc2O1` gave a Ki of 29 nM. Besides, in assay [4], the inhibition result was “inactive”.

Consider `COc1cc2oc(=O)ccc2cc1[C@@H](O)CC(C)C`, for which the inhibition entry in assay [4] was “inactive”.

As to `O=[N+]([O-])c1ccc2c(c1)C=CS(=O)(=O)O2`, the Ki was over 100000 nM in assay [2] and 3770 nM in assay [3]. Further, the inhibition result in assay [4] was “inactive”.

For `CCOC(=O)c1cn(-c2ccc3c(c2)C=CS(=O)(=O)O3)nn1`, the Ki in assay [3] amounted to 86 nM. The inhibition result in assay [4] was “inactive”.

In assay [3], `C[Si](C)(C)c1cn(-c2ccc3c(c2)C=CS(=O)(=O)O3)nn1` gave a Ki of 60 nM. Also, the inhibition result in assay [4] was “inactive”.

`O=S1(=O)C=Cc2cc(-n3cc(CO)nn3)ccc2O1` yielded an inhibition constant Ki in assay [3] of 58 nM. The inhibition entry in assay [4] is “inactive”.

For the compound `O=S1(=O)C=Cc2cc(-n3cc(-c4cccc(C(F)(F)F)c4)nn3)ccc2O1`, the inhibition constant Ki in assay [3] came out at 48 nM. In assay [4], the inhibition result is “inactive”.

As to `O=S1(=O)C=Cc2cc(Cl)cc(Cl)c2O1`, the values for the Ki in assay [1], in assay [2] and in assay [3] were over 100000 nM, over 100000 nM and 3260 nM, respectively. The inhibition result in assay [4] is “inactive”.

As to `O=S1(=O)C=Cc2cc(Br)ccc2O1`, the Ki in assay [1] is over 100000 nM; in assay [2] it was over 100000 nM; in assay [3] it was 6830 nM; in assay [5], 930 nM. For the same compound, the inhibition result in assay [4] was “inactive”.

In the case of `O=S1(=O)C=Cc2cc(OCc3ccccc3)ccc2O1`, the Ki in assay [2] was over 100000 nM; in assay [3], 275 nM; in assay [5], 2370 nM. In assay [4], the inhibition result was “inactive”.

Take `Nc1ccc2c(c1)C=CS(=O)(=O)O2`: in assay [3], the inhibition constant (Ki) was determined as 46 nM. The inhibition entry in assay [4] is “inactive”.
